# M4 PAM: potentiates acetylcholine response at human M4 receptor; P08173; CHO-K1 hM4/Gqi5, Fluo-8 calcium fluorescence, ACh EC20; 0% = ACh EC20, 100% = maximal ACh; activation, % at 3 µM; 360,000 tested, 0.4% active; AID 624126;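 active = activation above its plate's cutoff, the mean activation of sample wells plus 3 SD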
# TAAR1 ag: agonists of human TAAR1; Q96RJ0; CHO RD-HGA16 TAAR1, Fluo-8 calcium fluorescence; vehicle wells 0%, saturating PEA agonist 100%; activation, % at 3 µM; 360,000 tested, 0.99% active; AID 624467;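 active = activation above the mean activation of all test compounds in the run plus 3 SD, cut at about 38% in these data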
# Target sequence (Q96RJ0 whole entry, looked up): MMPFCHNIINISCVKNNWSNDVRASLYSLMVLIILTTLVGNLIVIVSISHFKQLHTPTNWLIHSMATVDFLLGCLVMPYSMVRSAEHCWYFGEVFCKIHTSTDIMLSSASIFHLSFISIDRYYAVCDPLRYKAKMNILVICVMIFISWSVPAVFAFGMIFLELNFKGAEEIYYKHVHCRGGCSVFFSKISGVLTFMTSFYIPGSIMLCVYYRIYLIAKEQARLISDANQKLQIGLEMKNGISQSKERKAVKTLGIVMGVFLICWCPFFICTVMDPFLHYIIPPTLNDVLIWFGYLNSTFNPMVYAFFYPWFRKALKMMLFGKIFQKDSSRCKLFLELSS
#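 System: CHO-derived RD-HGA16 cells with stable Gα16 and human TAAR1 / Times: 17-24 h plating, Fluo-8 75 min 37 °C, 30 min RT / Technique: calcium-sensitive Fluo-8 signal, excitation 470-495, emission 515-575 nm / Measure: % activation relative to PEA EC100 response / Benchmarks: DMSO and PEA EC100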
# CHRM4 agonist: agonists of human muscarinic M4 receptor (CHRM4); P08173; CHO-K1 hM4/Gqi5, Fluo-8 calcium fluorescence; vehicle 0%, full acetylcholine response 100%; activation, % at 3 µM; 360,000 tested, 0.14% active; AID 624127;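 active = activation above the run mean over all test wells plus 3 SD, cut at about 32% in these data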;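 note: peak over basal fluorescence ratio per well then scaled between controls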
# CHRM4 antagonist: CHRM4 antagonism in calcium assay. P08173. CHO-hM4 cells, ACh EC80, Fluo-8 calcium fluorescence. inhibition, % at 3 µM. 360,000 tested, 0.73% active;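 active = inhibition above its plate's cutoff, the mean inhibition of sample wells plus 3 SD, cut at about 27% in these data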
# TAAR1 antag: human TAAR1 antagonism | AID 624466 | inhibition, % at 3 µM | Q96RJ0 | 360,000 tested, 1.5% active | CHO RD-HGA16 TAAR1, Fluo-8 calcium fluorescence, antagonist;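 active = inhibition above a per-plate cutoff, the mean inhibition of test compounds on that plate plus 3 SD, cut at about 49% in these data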
#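 Assay system: RD-HGA16 CHO cells with stable hTAAR1 and Gα16 / Reagent: EC80 β-phenethylamine stimulus / Doses: 3 µM, single point / Timing: dye loading 75 min at 37 °C, then 30 min room temperature / Measured by: Fluo-8 intracellular calcium dye fluorescence, real-time kinetic reads / Controls: vehicle wells and EC80 agonist wells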
# TAAR1 ag confirm: human TAAR1 agonism, confirmed | shares compounds with TAAR1 ag | CHO RD-HGA16 TAAR1, Fluo-8 calcium fluorescence; scaled: DMSO 0%, maximal phenethylamine 100% | activation, % at 3 µM | 2,400 tested, 82% active | AID 651783;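 active = activation above a cutoff set at the run's mean compound activation plus 3 SD, cut at about 39% in these data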
# Ga16 nonsel ag: nonselective agonist in parental cells, TAAR1 agonist counter-screen. shares compounds with TAAR1 ag. CHO-Ga16 parental, Fluo-8 calcium fluorescence; normalized to maximal ATP response, DMSO zero. activation, % at 3 µM. 2,400 tested, 50% active. AID 651787;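 active = activation above the run cutoff, the mean activation over all tested wells plus 3 SD, cut at about 12% in these data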
# TAAR1 desensitize: TAAR1 response desensitization, agonist counter-screen; inhibition, % at 3 µM; CHO RD-HGA16 hTAAR1, Fluo-8 calcium, beta-PEA response inhibition; AID 651951; shares compounds with TAAR1 ag; 2,400 tested, 46% active;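 active = inhibition above the run cutoff, the mean inhibition of all test compounds plus 3 SD, cut at about 49% in these data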;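 note: beta-PEA stimulus applied at its EC80; loss of beta-PEA calcium signal after compound pretreatment read as receptor desensitization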
# Ga16 antag count: nonselective Ga16 antagonist in TAAR1 agonist counter-screen; shares compounds with TAAR1 ag; CHO-Ga16 ATP-induced calcium, Fluo-8 fluorescence; inhibition, % at 3 µM; 2,400 tested, 39% active; AID 651952;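 active = inhibition above the plate's mean compound inhibition plus 3 SD, computed per plate, cut at about 22% in these data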
# A number is an active result; i = inactive; nt = no result shown. Shown are actives, neighbours in structure and some others; about 3% of the full set was active somewhere.
SMILES,M4 PAM,TAAR1 ag,CHRM4 agonist,CHRM4 antagonist,TAAR1 antag,TAAR1 ag confirm,Ga16 nonsel ag,TAAR1 desensitize,Ga16 antag count
CCCc1nnc2c(N(C)S(=O)(=O)c3ccc(C)cc3)nc3ccccc3n12,i,i,i,i,i,nt,nt,nt,nt
C=CC[C@@H](CC(=O)NCCO)C(=O)NCCOC(=O)[C@@H](CC=C)Cc1ccc(F)cc1,i,i,i,i,i,nt,nt,nt,nt
CCOC(=O)[C@]12CCC=C1N(CCC1=CCCCC1)C(=O)[C@H](CC(=O)NCCc1ccccc1OC)C2,i,nt,i,i,nt,nt,i,nt,i
COc1ccc(NC(=O)C2CC(=O)OC2c2ccccc2)cc1 (stereo unspecified),i,50.6,i,i,i,i,i,i,i
O=C(Nc1ccc(OCc2ccccc2)cc1)c1cccnc1,i,88,i,i,57,94,30,75,26
Cn1c(=O)c(C(=O)NNC(=O)c2ccccc2F)c(O)c2ccccc21,i,48,i,i,i,60,43,i,22
O=C(Cc1ccc([N+](=O)[O-])cc1)N1CCc2ccccc2C1,i,55,i,i,i,74,i,i,i
Cc1ccccc1NS(=O)(=O)c1ccc(C(=O)N2CCCC2)cc1,i,i,i,i,i,nt,nt,nt,nt
COc1ccc(/C(C)=N/NC(=O)c2nnn(-c3nonc3N)c2-c2cccs2)cc1,i,46,i,i,i,81,55,i,i
Cc1ccc(OC(C)C(=O)Nc2ccc(S(=O)(=O)N3CCOCC3)cc2)cc1 (stereo unspecified),i,66,i,i,i,77,51,i,33
Cc1nc2cc(OC3(C)CCN(Cc4ccc(OC(F)(F)F)cc4)C3)ccc2s1 (stereo unspecified),i,i,i,i,i,nt,nt,nt,nt
O=C(CCC(=O)Nc1ccc(F)cc1)N/N=C/c1ccccc1O,i,54,i,i,i,72,i,i,i
O=C(CCSc1nnc(-c2ccncc2)o1)Nc1ccccc1,i,i,i,i,i,nt,nt,nt,nt
Cc1ccc(N2CCN(C(C(=O)Nc3c(C)cccc3C)c3ccccc3OC(F)(F)F)CC2)cc1 (stereo unspecified),i,i,i,i,i,nt,nt,nt,nt
CCCC[C@@H]1CNCCN1CCc1cccc2ccccc12,i,66,i,i,75,70,i,87,i
CC(=O)c1cn(S(=O)(=O)c2ccccc2)c2ccccc12,i,i,i,i,i,nt,nt,nt,nt
NC(N)=NN=C(c1ccc(F)cc1)c1ccc(C(F)(F)F)cc1,i,51.2,i,i,i,64.6,31.5,i,28.1
CCc1ccc(NC(=O)C(CC)c2ccccc2)cc1 (stereo unspecified),i,71,i,i,i,67,38,65,39
COC(=O)C1=C(C)N(Cc2ccccc2C(F)(F)F)C(=NCc2ccc3c(c2)OCO3)NC1c1ccccc1 (stereo unspecified),nt,i,nt,nt,i,nt,nt,nt,nt
COC(=O)Cc1nnn2c1[C@H](C)[C@H](C(C)(C)C)OCC2,nt,i,nt,nt,i,nt,nt,nt,nt
COc1ccc(CN2c3ccccc3C(=O)CS2(=O)=O)cc1OC,nt,i,nt,nt,i,nt,nt,nt,nt
Cc1ccc(C)c(N=Nc2ccc(O)c3ncccc23)c1,i,i,i,i,i,nt,nt,nt,nt
C[C@H]1CCCCO[C@@H](CN(C)CC2CC2)[C@@H](C)CN([C@@H](C)CO)C(=O)c2cc(NS(=O)(=O)c3ccccc3)ccc2O1,nt,i,nt,nt,i,nt,nt,nt,nt
CCCCN=C1CC(C)(C)CC(=O)/C1=C(/O)CCCN1C(=O)c2ccccc2C1=O,i,i,i,i,i,nt,nt,nt,nt
CCC(=O)n1nc(-c2ccc(Cl)cc2)nc1SC,i,43.8,i,i,i,44.4,i,i,i
SMILES,M4 PAM,TAAR1 ag,CHRM4 agonist,CHRM4 antagonist,TAAR1 antag,TAAR1 ag confirm,Ga16 nonsel ag,TAAR1 desensitize,Ga16 antag count
COc1ccc(/C=C2/SC(=S)N(Cc3ccccc3)C2=O)cc1O,i,i,i,i,i,nt,nt,nt,nt
Cc1ccc2cc(NC(=O)C3(C)CCN3C(C)C)ccc2n1 (stereo unspecified),i,i,i,i,i,nt,nt,nt,nt
Cc1ccc2nc3n(c(=O)c2c1)-c1ccc(Cl)cc1C(=O)NC3CC(C)C (stereo unspecified),nt,i,nt,nt,i,nt,nt,nt,nt
Cc1nc(SCc2nc3ccccc3[nH]2)c2oc3ccccc3c2n1,i,i,i,i,i,nt,nt,nt,nt
COC(=O)c1cc(NC(=O)c2ccccc2)c(=O)oc1/C=C/Nc1ccc(Oc2ccccc2)cc1,i,49.5,i,i,68.0,61.8,72.6,84.7,87.4
C/C(=N\NC(=O)c1nnn(-c2nonc2N)c1-c1cccs1)c1ccc(C)cc1,i,103,i,i,i,104,72,i,i
Cc1nc(NC(=O)C(C)(C)C)sc1C(=O)Cn1cc(CCCC#N)nn1,i,i,i,i,i,nt,nt,nt,nt
Cc1ccc(-c2nc3c4ccccc4ccn3c2Cc2cccc(F)c2)cc1,nt,i,nt,nt,i,nt,nt,nt,nt
C[C@@H]1CN([C@@H](C)CO)C(=O)c2cc(C#Cc3ccccc3)cnc2O[C@H]1CN(C)C(=O)c1ccccc1F,i,i,i,i,i,nt,nt,nt,nt
COc1ccc(/C=C/C(=O)NC(=S)NNC(=O)c2cccs2)cc1,i,100,i,i,73,69,51,50,41
CC(=O)c1ccc(N2CCN(C(=O)c3ccc(Cn4c(=S)[nH]c5ccc(N6CCOCC6)cc5c4=O)cc3)CC2)cc1,i,52.9,i,i,i,i,i,i,i
COc1cccc(NC(=O)CN2CCN(c3ccc(F)cc3)CC2)c1,i,i,i,i,i,nt,nt,nt,nt
O=C(NCC1COc2ccccc2O1)c1cccc(S(=O)(=O)N2CCN(c3ccccc3)CC2)c1 (stereo unspecified),i,i,i,i,i,nt,nt,nt,nt
c1ccc2c(-c3ccc(OCCN4CCCCC4)cc3)c(-c3ccsc3)sc2c1,i,47,i,i,i,49,25,51,43
O=C(NCc1cccc(C(F)(F)F)c1)c1cc(-c2ccccc2)nn1CC1CC(c2cccnc2)=NO1 (stereo unspecified),i,i,i,i,i,nt,nt,nt,nt
CC(C)CCN(C)[C@H]1C[C@H]2c3[nH]c4ccccc4c3CCN2C[C@H]1[C@H](C)O,nt,i,nt,nt,i,nt,nt,nt,nt
CC(c1ccc(Cl)cc1)N(CCN(C)C)c1ccccn1 (stereo unspecified),nt,i,nt,nt,i,nt,nt,nt,nt
Cc1cc(C(=O)CN2C(=O)NC(C)(c3ccc(F)c(F)c3)C2=O)c(C)n1C1CC1 (stereo unspecified),i,68.1,i,i,i,84.3,30.2,i,i

# High-throughput results (PubChem)
